The results in this text go back to ChEMBL document CHEMBL4431325, “Design and Synthesis of Orally Bioavailable 4-Methyl Heteroaryldihydropyrimidine Based Hepatitis B Virus (HBV) Capsid Inhibitors” (J Med Chem, 2016).

Each structure is given as a SMILES string.

Data set [1] is described as follows: Intrinsic clearance in mouse liver microsomes at 1 uM preincubated for 10 mins followed by NADPH addition measured up to 30 mins by LC-MS/MS analysis. The class given is ADME, Microsome. Conditions: read-out: CLH; call rule not given here. Background: Liver microsomes are a subcellular fraction often used to study metabolism.
Data set [2] is described as follows: Oral bioavailability in CD-1 mouse plasma administered as single dose by LC-MS/MS analysis. The class given is ADME, organism-based. In a few lines:
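CD-1 mice (18-25 g) were used, with three mice per time point. The i.v. dose (5 mg/kg) was given in 6% Solutol/ethanol (1:1) plus 94% saline, and the oral dose (50 mg/kg) in 1% RC591. Blood was sampled at nine (i.v.) or eight (p.o.) time points into heparin. Plasma was analysed by LC-MS/MS, and parameters including F were derived noncompartmentally.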

A short description of data set [3]: Intrinsic clearance in human liver microsomes at 1 uM preincubated for 10 mins followed by NADPH addition measured up to 30 mins by LC-MS/MS analysis. It counts as ADME, Microsome. Conditions: read-out: CLH.
Data set [4] is described as follows: Drug metabolism in human liver microsomes assessed as aromatization of dihydropyrimidine core at 1 uM preincubated for 10 mins followed by NADPH addition measured up to 30 mins by LC-MS/MS analysis. The following applies: 0.5 h. The class given is ADME, Microsome.
The nature of data set [5]: Drug metabolism in mouse liver microsomes assessed as aromatization of dihydropyrimidine core at 1 uM preincubated for 10 mins followed by NADPH addition measured up to 30 mins by LC-MS/MS analysis. The class given is ADME, Microsome. Conditions: 0.5 h.
The nature of data set [6]: Stability in CD-1 mouse liver by LC-MS/MS analysis. It counts as ADME, tissue-based.
A short description of data set [7]: Half life in CD-1 mouse plasma at 5 mg/kg, iv administered as single dose by LC-MS/MS analysis. It counts as ADME, organism-based.
Data set [8] is described as follows: AUC (0 to t) in CD-1 mouse plasma at 50 mg/kg, po administered as single dose by LC-MS/MS analysis. The class given is ADME, organism-based. The following applies: in vivo.
Data set [9] in a line: Drug uptake in CD-1 mouse heart at 5 mg/kg, iv or 50 mg/kg, po administered as single dose by LC-MS/MS analysis. The class given is ADME, organism-based. Conditions: in vivo.
A short description of data set [10]: Cmax in CD-1 mouse plasma at 50 mg/kg, po administered as single dose by LC-MS/MS analysis. It counts as ADME, organism-based. Details: dose 50 mg/kg, route oral.
Another data set can be described thus: in vivo. Conditions: CD-1, mouse, other tissue, po, 50 mg/kg.
The nature of data set [11]: Oral bioavailability in CD-1 mouse plasma at 50 mg/kg administered as single dose by LC-MS/MS analysis. It counts as ADME, organism-based.
The nature of data set [12]: Drug uptake in CD-1 mouse brain at 5 mg/kg, iv or 50 mg/kg, po administered as single dose by LC-MS/MS analysis. It counts as ADME, organism-based. Conditions: in vivo.
The nature of data set [13]: AUC (0 to t) in CD-1 mouse liver at 50 mg/kg, po administered as single dose by LC-MS/MS analysis. Conditions: in vivo. It counts as ADME, organism-based.
Data set [14] is described as follows: Volume of distribution at steady state in CD-1 mouse plasma at 5 mg/kg, iv administered as single dose by LC-MS/MS analysis. The class given is ADME, organism-based. The following applies: read-out: Vdss.
Data set [15] is described as follows: AUC (0 to t) in CD-1 mouse plasma at 5 mg/kg, iv administered as single dose by LC-MS/MS analysis. It counts as ADME, organism-based. Conditions: in vivo.
Data set [16] can be described thus: Cmax in CD-1 mouse liver at 50 mg/kg, po administered as single dose by LC-MS/MS analysis. The class given is ADME, organism-based. On the set-up: dose 50 mg/kg, route oral.
Data set [17] can be described thus: Drug uptake in CD-1 mouse lung at 5 mg/kg, iv or 50 mg/kg, po administered as single dose by LC-MS/MS analysis. It counts as ADME, organism-based. Conditions: in vivo.
A short description of data set [18]: Half life in CD-1 mouse plasma at 50 mg/kg, po administered as single dose by LC-MS/MS analysis. The class given is ADME, organism-based.
Data set [19] is described as follows: Clearance in CD-1 mouse plasma at 5 mg/kg, iv administered as single dose by LC-MS/MS analysis. It counts as ADME, organism-based.
The nature of data set [20]: Cmax in CD-1 mouse plasma at 5 mg/kg, iv administered as single dose by LC-MS/MS analysis. It counts as ADME, organism-based. On the set-up: dose 5 mg/kg, route intravenous.

Regarding `CC(C)OC(=O)C1=C(CN2CCOCC2)NC(c2nccs2)=NC1(C)c1ccc(F)cc1` (stereo unspecified), the CLint scaled at 1 µM in data set [1] came out at 88 mL/min/kg. Same read-out and setting: with `COC(=O)C1=C(CN2CCNCC2)NC(c2nccs2)=NC1(C)c1ccc(F)cc1` (stereo unspecified) the figure was 39 mL/min/kg. Take `CNC(=O)C1=C(CN2CCOCC2)NC(c2nccs2)=NC1(C)c1ccc(F)cc1` (stereo unspecified): the CLint scaled at 1 µM in data set [1] was found to be 77 mL/min/kg. The same measure, in the same setting: with `COC(=O)C1=C(C)NC(c2nccs2)=NC1(C)c1ccc(Cl)cc1` (stereo unspecified) the figure was 85 mL/min/kg; with `COC(=O)C1=C(CN2CCCC(F)(F)C2)NC(c2nccs2)=NC1(C)c1ccc(F)cc1` (stereo unspecified), 89 mL/min/kg; with `COC(=O)C1=C(Cn2ccnc2)NC(c2nccs2)=NC1(C)c1ccc(F)cc1` (stereo unspecified), 69 mL/min/kg.

`COC(=O)C1=C(CN2CCOCC2)NC(c2nccs2)=N[C@@]1(C)c1ccc(F)cc1` came in with a bioavailability in data set [2] of 1.5%. For the same molecule, the CLint scaled at 1 µM in data set [1] is 81 mL/min/kg. In the case of `COC(=O)C1=C(CN2CCC(F)(F)C2)NC(c2nccs2)=NC1(C)c1ccc(F)cc1` (stereo unspecified), the CLint scaled at 1 µM in data set [1] stood at 89 mL/min/kg.

For `COC(=O)C1=C(CN2CCOCC2=O)NC(c2nccs2)=NC1(C)c1ccc(F)cc1` (stereo unspecified), the CLint scaled at 1 µM in data set [1] amounted to 80 mL/min/kg. As to `CC1(c2ccc(F)cc2)N=C(c2nccs2)NC(CN2CCOCC2)=C1C(=O)O` (stereo unspecified), the CLint scaled at 1 µM in data set [1] worked out at 6 mL/min/kg. Still for that read-out and setting: with `COC(=O)C1=C(COC(C(=O)O)C(F)(F)F)NC(c2nccs2)=NC1(C)c1ccc(F)cc1` (stereo unspecified) the figure was 24 mL/min/kg; with `COC(=O)C1=C(CN2CCC(F)(F)CC2)NC(c2nccs2)=NC1(C)c1ccc(F)cc1` (stereo unspecified), 88 mL/min/kg; with `CC1(c2ccc(F)cc2)N=C(c2nccs2)NC(CN2CCOCC2)=C1C(N)=O` (stereo unspecified), 59 mL/min/kg.

Regarding `COC(=O)C1=C(CN2CCOC[C@H]2C(=O)O)NC(c2nccs2)=N[C@@]1(C)c1ccc(F)cc1`, the CLint scaled at 1 µM came to 80 mL/min/kg in data set [1] and 4.1 mL/min/kg in [3]. `COC(=O)C1=C(C)NC(c2ncc(F)cc2F)=N[C@H]1c1ccc(F)cc1Cl`: the Drug metabolism entry in data set [4] and in [5] was “Metabolite_Detected” in each case. Further, the Stability result in data set [6] is “Unstable”.

For the molecule `COC(=O)C1=C(CN2CCOC[C@@H]2C(=O)O)NC(c2nccs2)=N[C@@]1(C)c1ccc(F)cc1`, the CLint scaled at 1 µM in [1] was found to be 61 mL/min/kg. Take `COC(=O)C1=C(COCC(F)(F)F)NC(c2nccs2)=NC1(C)c1ccc(F)cc1` (stereo unspecified): the CLint scaled at 1 µM in data set [1] is 81 mL/min/kg. In the case of `CC1(c2ccc(F)cc2)N=C(c2nccs2)NC(CN2CCOCC2)=C1c1ncco1` (stereo unspecified), in data set [1], the CLint scaled at 1 µM came to 89 mL/min/kg.

With `COC(=O)C1=C(CN2CCNC(=O)C2)NC(c2nccs2)=NC1(C)c1ccc(F)cc1` (stereo unspecified), the CLint scaled at 1 µM in [1] amounted to 81 mL/min/kg. Still for that read-out and setting: with `COC(=O)C1=C(C)NC(c2nccs2)=NC1(C)c1ccc(C#N)cc1` (stereo unspecified) the figure was 75 mL/min/kg. Consider `COC(=O)C1=C(CN2CCC(O)CC2)NC(c2nccs2)=NC1(C)c1ccc(F)cc1` (stereo unspecified), for which the CLint scaled at 1 µM in data set [1] came out at 81 mL/min/kg. As to `COC(=O)C1=C(CN2CCCS2(=O)=O)NC(c2nccs2)=NC1(C)c1ccc(F)cc1` (stereo unspecified), the CLint scaled at 1 µM in data set [1] was found to be 79 mL/min/kg.

In the case of `COC(=O)C1=C(C)NC(c2nccs2)=NC1(C)c1ccc(S(C)(=O)=O)cc1` (stereo unspecified), in data set [1], the CLint scaled at 1 µM came out at 57 mL/min/kg. Same read-out and setting: with `COC(=O)C1=C(CN2CCOCC2)NC(c2nccs2)=N[C@@]1(C)c1ccc(F)c(F)c1` the figure was 89 mL/min/kg; with `COC(=O)C1=C(CN2CCOCC2(C)C)NC(c2nccs2)=NC1(C)c1ccc(F)cc1` (stereo unspecified), 88 mL/min/kg. Same read-out and setting: in the case of `COC(=O)C1=C(CN2CCC(C(F)(F)F)C2)NC(c2nccs2)=NC1(C)c1ccc(F)cc1` (stereo unspecified) it was 88 mL/min/kg. `COC(=O)C1=C(COC2CCOC2)NC(c2nccs2)=NC1(C)c1ccc(F)cc1` (stereo unspecified): the CLint scaled at 1 µM in data set [1] is 79 mL/min/kg. Same read-out and setting: in the case of `COC(=O)C1=C(CN2CCS(=O)(=O)CC2)NC(c2nccs2)=NC1(C)c1ccc(F)cc1` (stereo unspecified) it was 66 mL/min/kg; in that of `COC(=O)C1=C(CN2CC3CC2CO3)NC(c2nccs2)=NC1(C)c1ccc(F)cc1` (stereo unspecified), 84 mL/min/kg. As to `COC(=O)C1=C(CN2CC(F)(F)C[C@H]2C(=O)OC)NC(c2nccs2)=N[C@@]1(C)c1ccc(F)cc1`, the values for the CLint scaled at 1 µM in data set [1] and in [3] were 90 mL/min/kg and 23 mL/min/kg, respectively. Turning to `CC1(c2ccc(F)cc2)N=C(c2nccs2)NC(CN2CCOCC2)=C1C#N` (stereo unspecified), the CLint scaled at 1 µM in data set [1] was 79 mL/min/kg. For the molecule `COC(=O)C1=C(CN2CCC[C@@H]2C(=O)O)NC(c2nccs2)=N[C@@]1(C)c1ccc(F)cc1`, the CLint scaled at 1 µM in data set [1] was found to be 60 mL/min/kg.

Turning to `COC(=O)C1=C(CN2CCC[C@H]2C(=O)O)NC(c2nccs2)=N[C@@]1(C)c1ccc(F)cc1`, the CLint scaled at 1 µM in data set [1] stood at 14 mL/min/kg; in [3] it was 2.3 mL/min/kg. On to `COC(=O)C1=C(C)NC(c2nccs2)=NC1(C)c1ccc(F)c(F)c1` (stereo unspecified), for which the CLint scaled at 1 µM in data set [1] was determined as 83 mL/min/kg. The same measure, in the same setting: in the case of `COC(=O)C1=C(CN2CCCCC2)NC(c2nccs2)=NC1(C)c1ccc(F)cc1` (stereo unspecified) it was 88 mL/min/kg; in that of `COC(=O)C1=C(CN2CCC(O)C2)NC(c2nccs2)=NC1(C)c1ccc(F)cc1` (stereo unspecified), 83 mL/min/kg. As for `COC(=O)C1=C(CN(C)C2(C(=O)O)CC2)NC(c2nccs2)=NC1(C)c1ccc(F)cc1` (stereo unspecified), the CLint scaled at 1 µM in data set [1] was determined as 42 mL/min/kg. Turning to `COC(=O)C1=C(CN2CC(F)(F)C[C@H]2C(=O)O)NC(c2nccs2)=N[C@@]1(C)c1ccc(F)cc1`, the figures for the half-life in [7] and in data set [18] were 10.8 min and 48 min, respectively. In addition, the AUCt in data set [8] was found to be 5420 µg/L/h; in data set [13] it was 107000 µg/L/h; in [15] it was 1500 µg/L/h. For the same molecule, the Drug uptake entry in data set [9], in data set [12] and in data set [17] was “Not Active” throughout. Also, the maximum concentration (Cmax) in data set [10] was 2470 ng/mL; in [16], 41200 ng/mL; in [20], 12400 ng/mL. Further, the CLint scaled at 1 µM in [1] was 84 mL/min/kg; in data set [3] it was 12 mL/min/kg. Further, in the data set “in vivo”, the Kp worked out at 20. The same molecule came in with a bioavailability in [11] of 36%. The Vd in data set [14] worked out at 0.22 L/kg. The molecule further came in with a clearance in data set [19] of 55.3 mL/min/kg. With `COC(=O)C1=C(CN2CC(OC)C2)NC(c2nccs2)=NC1(C)c1ccc(F)cc1` (stereo unspecified), the CLint scaled at 1 µM in data set [1] amounted to 88 mL/min/kg.

In general, bioavailability refers to the share of a dose that reaches the circulation, judged against a reference dose that is usually intravenous. Read a high bioavailability as much systemic uptake. Usually half-life stands for the time in which the quantity being followed falls by half. A lower half-life goes with rapid decline. One may read the Cmax as the highest concentration seen after dosing. By clearance is commonly meant a measure of how efficiently the substance is removed, as volume per time. The low end stands for inefficient removal, the high end for efficient removal.
